Activity calls are given as the source filed them. No cut-off for these calls is given here.
Legend:
[1] = organism: Cavia porcellus; assay: Potency expressed as EC50 for the negative inotropic activity.; assay type: functional
[2] = organism: Cavia porcellus; assay: Decrease in developed tension of the left atrium of guinea pig expressed as the negative inotropy.; assay type: functional, Cardiac atrium; set-up: concentration or dose not given beside the values
Method in brief: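 Isolated guinea pig left atrium, electrically driven at 1 Hz. Read-out is the fall in developed tension at 5 × 10^-5 M, given as percent change from control (n = 5-6).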

[3] = organism: Cavia porcellus; assay: Potency expressed as IC50 for the vasorelaxant activity.; assay type: functional
[4] = organism: Cavia porcellus; assay: Potency expressed as EC30 for the negative chronotropic activity.; assay type: functional
[5] = organism: Cavia porcellus; assay: Percent inhibition of calcium-induced contraction on K+ depolarized guinea pig aortic strip.; assay type: functional, Aorta; set-up: concentration or dose not given beside the values
[6] = test system: K562; assay: Percentage of the dead cells of K-562 cells was determined for the compound; assay type: ADME, cell-based; details: human
Method in brief: (§1)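 Doxorubicin-resistant K 562 cells were exposed to compound at 1 µM, and viability was scored by trypan blue exclusion. Dead cells above 20% counted as toxic.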

[7] = test system: K562; assay: Potency that causes a half maximal increase in nuclear concentration of pirarubicin.; assay type: functional, Homo sapiens
[8] = test system: K562; assay: The efficacy in reverting MDR was evaluated on human erythroleukemia K-562 cell line; assay type: functional
Method in brief: (§2)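 Doxorubicin-resistant and sensitive K 562 cells in exponential growth were used in pH 7.25 HEPES buffer at 37 °C in quartz cuvettes. Pirarubicin uptake was followed as the fall in fluorescence at 590 nm (ex 480 nm). Steady-state nuclear pirarubicin was measured across a range of inhibitor concentrations. α = (CnRi − CnRo)/(CnS − CnRo); αmax is the maximal α, and [i]0.5 is the concentration giving α = 0.5 (mean ± SEM).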

[9] = organism: Cavia porcellus; assay: Decrease in atrial rate of the right atrium of guinea pig expressed as the negative chronotropy.; set-up: concentration or dose not given beside the values
[10] = organism: Cavia porcellus; assay: Potency expressed as EC50 for the negative inotropic activity; 'i' means Inactive; assay type: functional
[11] = organism: Cavia porcellus; assay: Potency expressed as IC50 for the vasorelaxant activity; 'i' means inactive.; assay type: functional
[12] = test system: K562; assay: percentage of the dead cells of K-562 cells was determined for the concentration of 1 uM of the compound.; assay type: ADME, cell-based; details: human, k562, 1 µM; method in brief: as §1
[13] = test system: K562; assay: The efficacy in reverting MDR was evaluated on erythroleukemia K-562 cell line.; assay type: functional, Homo sapiens; method in brief: as §2
[14] = test system: K562; assay: Potency that causes half maximal increase in nuclear concentration of pirarubicin; 'i' means Inactive; assay type: functional, cell-based; details: Homo sapiens; method in brief: as §2
[15] = organism: Cavia porcellus; assay: Decrease in developed tension of the right atrium of guinea pig expressed as the negative chronotropy.; assay type: functional, Cardiac atrium; set-up: scale not given: the % may be the effect or the level left
Method in brief: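 Spontaneously beating isolated guinea pig right atrium. Read-out is the fall in atrial rate at 5 × 10^-5 M (10^-5 M for some compounds), given as percent change from control (n = 7-8).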

[16] = organism: Cavia porcellus; assay: Potency expressed as EC30 for the negative chronotropic activity; 'i' means Inactive; assay type: functional
[17] = organism: Cavia porcellus; assay: Potency expressed as IC50 for the vasorelaxant activity; assay type: functional
[18] = organism: Cavia porcellus; assay: Potency expressed as EC30 for the negative chronotropic activity; assay type: functional

## COc1ccc(C(C#N)(CC#CCN(C)CC23CC4CC(CC(C4)C2)C3)C(C)C)cc1OC.Cl (stereo not given)
[1]
  EC50: 1160 nM
[2]
  Activity: 77%
[3]
  IC50: 3420 nM
[4]
  EC30: 240 nM
[5]
  Activity: 65%
[6]
  Dead cells: 0%
[7]
  Potency: 1300 nM
[8]
  Alpha max: 0.8
[9]
  Activity: 92%

## Cl.N#CC(CCCNCc1c2ccccc2cc2ccccc12)(c1ccccc1)c1ccccc1
[10]
  EC50: Not Active
[2]
  Activity: 48%
[4]
  EC30: 660 nM
[11]
  IC50: Inactive
[5]
  Activity: 6%
[12]
  Dead cells: 20%
[7]
  Potency: 500 nM
[13]
  Alpha max: 0.7
[9]
  Activity: 67%

## COc1ccc(C(C#N)(CCCN(C)C23CC4CC(CC(C4)C2)C3)C(C)C)cc1OC.Cl (stereo not given)
[1]
  EC50: 3990 nM
[2]
  Activity: 80%
[3]
  IC50: 3800 nM
[4]
  EC30: 910 nM
[5]
  Activity: 65%
[14]
  Potency: inactive
[9]
  Activity: 81%

## COc1ccc(C(C#N)(CCCN(C)Cc2c3ccccc3cc3ccccc23)C(C)C)cc1OC.Cl (stereo not given)
[1]
  EC50: 650 nM
[2]
  Activity: 85%
[15]
  Activity: 19%
[16]
  EC30: inactive
[11]
  IC50: Inactive
[5]
  Activity: 9%
[6]
  Dead cells: 3%
[7]
  Potency: 2500 nM
[8]
  Alpha max: 0.5

## C=CCNc1nc(NCC=C)nc(N2CCC(NCCCC(C#N)(c3ccc(OC)c(OC)c3)C(C)C)CC2)n1.Cl (stereo not given)
[10]
  EC50: Not Active
[2]
  Activity: 39%
[3]
  IC50: 3450 nM
[4]
  EC30: 1750 nM
[5]
  Activity: 62%
[6]
  Dead cells: 0%
[7]
  Potency: 1600 nM
[8]
  Alpha max: 0.9
[9]
  Activity: 87%

## COc1ccc(C(C#N)(CC#CCNCC(c2ccccc2)c2ccccc2)C(C)C)cc1OC.Cl (stereo not given)
[1]
  EC50: 1060 nM
[2]
  Activity: 61%
[3]
  IC50: 4120 nM
[4]
  EC30: 830 nM
[5]
  Activity: 54%
[6]
  Dead cells: 20%
[7]
  Potency: 100 nM
[8]
  Alpha max: 0.7
[9]
  Activity: 67%

## COc1ccc(C(C#N)(CCCNC23CC4CC(CC(C4)C2)C3)C(C)C)cc1OC.Cl (stereo not given)
[10]
  EC50: Not Active
[2]
  Activity: 45%
[17]
  IC50: 7150 nM
[18]
  EC30: 1700 nM
[5]
  Activity: 81%
[6]
  Dead cells: 0%
[7]
  Potency: 2000 nM
[8]
  Alpha max: 0.7
[9]
  Activity: 80%

## Cl.N#CC(CCCNC12CC3CC(CC(C3)C1)C2)(c1ccccc1)c1ccccc1
[1]
  EC50: 1030 nM
[2]
  Activity: 80%
[3]
  IC50: 3490 nM
[4]
  EC30: 1260 nM
[5]
  Activity: 55%
[6]
  Dead cells: 0%
[7]
  Potency: 500 nM
[8]
  Alpha max: 0.8
[9]
  Activity: 69%
